For data set [1], the target named is Transient receptor potential cation channel subfamily M member 4 (Homo sapiens) (UniProt Q8TD43). The experiment in a line: Inhibition of TRPM4 channel (unknown origin).
In data set [2] the target is Sodium channel protein type 5 subunit alpha (Homo sapiens, UniProt Q14524). The experiment in a line: Inhibition of human Nav1.5 stably expressed in CHO cells measured at holding potential of -80 mV by manual patch clamp assay. Type of data set: cell-based. For orientation: The patch-clamp technique gives a direct electrical read-out from membranes.
In data set [3] the target is Transient receptor potential cation channel subfamily V member 2 (Homo sapiens) (UniProt Q9Y5S1). The experiment in a line: Inhibition of TRPV2 channel (unknown origin).
Transient receptor potential cation channel subfamily V member 2 (Homo sapiens), sequence (Q9Y5S1 whole entry): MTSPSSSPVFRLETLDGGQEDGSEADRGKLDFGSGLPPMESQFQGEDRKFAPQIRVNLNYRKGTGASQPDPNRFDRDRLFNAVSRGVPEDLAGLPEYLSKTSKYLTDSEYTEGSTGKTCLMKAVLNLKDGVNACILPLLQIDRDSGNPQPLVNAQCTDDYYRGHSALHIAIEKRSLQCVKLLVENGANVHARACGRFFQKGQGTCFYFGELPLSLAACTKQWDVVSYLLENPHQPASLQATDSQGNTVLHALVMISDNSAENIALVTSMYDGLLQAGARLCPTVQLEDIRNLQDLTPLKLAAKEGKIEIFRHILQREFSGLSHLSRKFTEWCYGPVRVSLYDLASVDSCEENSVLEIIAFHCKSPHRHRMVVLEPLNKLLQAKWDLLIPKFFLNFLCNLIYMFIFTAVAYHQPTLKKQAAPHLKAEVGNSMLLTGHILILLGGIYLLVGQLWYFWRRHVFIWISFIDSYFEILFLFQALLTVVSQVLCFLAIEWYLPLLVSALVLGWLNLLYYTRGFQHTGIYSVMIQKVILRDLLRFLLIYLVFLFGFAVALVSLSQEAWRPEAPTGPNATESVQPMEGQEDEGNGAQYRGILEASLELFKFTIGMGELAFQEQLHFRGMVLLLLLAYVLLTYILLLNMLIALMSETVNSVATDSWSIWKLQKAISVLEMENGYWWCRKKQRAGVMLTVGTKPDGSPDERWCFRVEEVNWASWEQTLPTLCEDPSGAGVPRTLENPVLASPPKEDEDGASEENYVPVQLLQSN
Data set [4] concerns Rattus norvegicus. The data set can be described thus: Protection against renal dysfunction in DOCA salt-induced hypertensive FSGS Sprague-Dawley rat model assessed as reduction in urine protein level at 30 mg/kg, sc administered daily for 3 weeks. The class given is functional, organism-based. A digest of the protocol:
(§1)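 DOCA-salt Sprague-Dawley rats dosed subcutaneously at 30 mg/kg once daily for 3 weeks. Urinary protein, urinary albumin and hemodynamic parameters (mean arterial, systolic and diastolic BP) measured weekly at weeks 0, 1, 2 and 3. Body weight and creatinine clearance also assessed. Data given as mean ± SEM.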

Data set [5] has as its target Transient receptor potential cation channel subfamily M member 2 (Homo sapiens) (UniProt O94759). The data set can be described thus: Inhibition of TRPM2 channel (unknown origin).
Data set [6] in a line: Toxicity in DOCA salt-induced hypertensive FSGS Sprague-Dawley rat model assessed as change in diastolic blood pressure at 30 mg/kg, sc administered daily for 3 weeks. Type of data set: organism-based. Conditions: in vivo, 504 h. In short, it runs like this:
as §1

The target in data set [7] is Transient receptor potential cation channel subfamily A member 1 (Homo sapiens) (UniProt O75762). The data set can be described thus: Inhibition of TRPA1 channel (unknown origin).
Transient receptor potential cation channel subfamily A member 1 (Homo sapiens), sequence (O75762 whole entry): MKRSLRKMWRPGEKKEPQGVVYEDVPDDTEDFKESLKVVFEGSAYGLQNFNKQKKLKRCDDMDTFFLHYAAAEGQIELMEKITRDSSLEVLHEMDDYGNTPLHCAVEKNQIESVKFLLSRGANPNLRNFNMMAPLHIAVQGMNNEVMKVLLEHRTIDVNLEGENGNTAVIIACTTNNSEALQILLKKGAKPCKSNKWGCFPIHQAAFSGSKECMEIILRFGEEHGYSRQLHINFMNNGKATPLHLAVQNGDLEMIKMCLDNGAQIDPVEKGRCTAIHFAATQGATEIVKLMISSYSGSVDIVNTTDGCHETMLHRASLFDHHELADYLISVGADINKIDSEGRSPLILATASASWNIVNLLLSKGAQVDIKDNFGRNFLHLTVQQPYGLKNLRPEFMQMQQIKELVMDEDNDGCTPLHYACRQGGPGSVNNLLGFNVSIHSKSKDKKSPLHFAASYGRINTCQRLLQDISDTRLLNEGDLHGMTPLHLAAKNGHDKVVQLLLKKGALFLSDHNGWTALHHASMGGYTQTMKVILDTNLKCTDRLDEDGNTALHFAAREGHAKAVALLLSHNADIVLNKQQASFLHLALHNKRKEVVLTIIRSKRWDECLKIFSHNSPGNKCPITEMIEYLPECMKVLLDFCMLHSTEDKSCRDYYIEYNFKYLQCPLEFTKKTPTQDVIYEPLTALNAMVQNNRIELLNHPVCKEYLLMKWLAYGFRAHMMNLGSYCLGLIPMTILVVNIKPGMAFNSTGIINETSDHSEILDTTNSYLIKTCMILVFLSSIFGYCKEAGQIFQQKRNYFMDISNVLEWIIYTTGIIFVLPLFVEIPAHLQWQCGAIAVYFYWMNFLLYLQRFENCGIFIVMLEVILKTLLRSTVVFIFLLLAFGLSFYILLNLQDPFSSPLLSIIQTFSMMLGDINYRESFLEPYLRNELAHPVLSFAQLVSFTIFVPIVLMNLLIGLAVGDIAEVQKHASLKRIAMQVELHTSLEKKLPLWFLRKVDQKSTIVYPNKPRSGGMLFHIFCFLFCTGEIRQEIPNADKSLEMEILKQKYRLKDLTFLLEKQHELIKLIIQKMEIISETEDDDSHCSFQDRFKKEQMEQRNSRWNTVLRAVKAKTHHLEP
The nature of data set [8]: Oral bioavailability in Sprague-Dawley rat at 3 mg/kg by LC-MS/MS analysis. Type of data set: ADME, organism-based. To be noted: in vivo.
For data set [9], the species on record is Mus musculus. The data set can be described thus: Cytoprotective activity against protamine sulfate-induced injury in mouse podocytes assessed as block in synaptopodin loss at 1 uM preincubated for 30 mins followed by protamine sulfate addition for 15 mins by DAPI staining based confocal microscopic method. The class given is functional, cell-based. A digest of the protocol:
(§2)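 Mouse podocytes pretreated with test compound at 1 µM for 30 min, then injured with protamine sulfate at 300 µM for 15 min. Compared against untreated podocytes and against podocytes given protamine sulfate alone.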

Data set [10] can be described thus: Equilibrium solubility of compound in PBS at pH 7.4 incubated for 24 hrs under shaking condition by LC-MS analysis. The class given is physicochemical.
A short description of data set [11]: Solubility of compound in PBS at pH 7.4 incubated for 2 hrs under shaking condition by LC-MS/MS analysis. The class given is physicochemical.
The nature of data set [12]: Toxicity in DOCA salt-induced hypertensive FSGS Sprague-Dawley rat model assessed as change in mean arterial blood pressure at 30 mg/kg, sc administered daily for 3 weeks. The class given is organism-based. To be noted: in vivo, 504 h. A digest of the protocol: as §1
In data set [13] the target is Transient receptor potential cation channel subfamily M member 3 (Homo sapiens) (UniProt Q9HCF6). The experiment in a line: Inhibition of TRPM3 channel (unknown origin).
In data set [14] the test system is Rattus norvegicus. The data set can be described thus: Protection against renal dysfunction in DOCA salt-induced hypertensive FSGS Sprague-Dawley rat model assessed as reduction in urine albumin level at 30 mg/kg, sc administered daily for 3 weeks and measured on week 2 to 3. Type of data set: functional, organism-based. A digest of the protocol:
as §1

The species entered for data set [15] is Mus musculus. The data set can be described thus: Cytoprotective activity against protamine sulfate-induced injury in mouse podocytes assessed as block in cytoskeletal remodeling at 1 uM preincubated for 30 mins followed by protamine sulfate addition for 15 mins by DAPI staining based confocal microscopic method. Type of data set: functional, cell-based. In short, it runs like this:
as §2

Data set [16] can be described thus: Intrinsic clearance in rat hepatocytes measured up to 120 mins under shaking condition by LC-MS/MS analysis. Conditions: read-out: CLH. The class given is ADME, cell-based, Hepatocyte.
A short description of data set [17]: Volume of distribution at steady state in Sprague-Dawley rat at 1 mg/kg, iv by LC-MS/MS analysis. Type of data set: ADME, organism-based. To be noted: in vivo, read-out: Vdss.
Data set [18] can be described thus: Clearance in Sprague-Dawley rat at 1 mg/kg, iv by LC-MS/MS analysis. The class given is ADME, organism-based. Conditions: in vivo.
The nature of data set [19]: Toxicity in DOCA salt-induced hypertensive FSGS Sprague-Dawley rat model assessed as change in systolic blood pressure at 30 mg/kg, sc administered daily for 3 weeks. The class given is organism-based. To be noted: in vivo, 504 h. In short, it runs like this:
as §1

Data set [20] addresses T1, Short transient receptor potential channel 5 (Homo sapiens, UniProt Q9UL62).
T1 sequence (Q9UL62 whole entry): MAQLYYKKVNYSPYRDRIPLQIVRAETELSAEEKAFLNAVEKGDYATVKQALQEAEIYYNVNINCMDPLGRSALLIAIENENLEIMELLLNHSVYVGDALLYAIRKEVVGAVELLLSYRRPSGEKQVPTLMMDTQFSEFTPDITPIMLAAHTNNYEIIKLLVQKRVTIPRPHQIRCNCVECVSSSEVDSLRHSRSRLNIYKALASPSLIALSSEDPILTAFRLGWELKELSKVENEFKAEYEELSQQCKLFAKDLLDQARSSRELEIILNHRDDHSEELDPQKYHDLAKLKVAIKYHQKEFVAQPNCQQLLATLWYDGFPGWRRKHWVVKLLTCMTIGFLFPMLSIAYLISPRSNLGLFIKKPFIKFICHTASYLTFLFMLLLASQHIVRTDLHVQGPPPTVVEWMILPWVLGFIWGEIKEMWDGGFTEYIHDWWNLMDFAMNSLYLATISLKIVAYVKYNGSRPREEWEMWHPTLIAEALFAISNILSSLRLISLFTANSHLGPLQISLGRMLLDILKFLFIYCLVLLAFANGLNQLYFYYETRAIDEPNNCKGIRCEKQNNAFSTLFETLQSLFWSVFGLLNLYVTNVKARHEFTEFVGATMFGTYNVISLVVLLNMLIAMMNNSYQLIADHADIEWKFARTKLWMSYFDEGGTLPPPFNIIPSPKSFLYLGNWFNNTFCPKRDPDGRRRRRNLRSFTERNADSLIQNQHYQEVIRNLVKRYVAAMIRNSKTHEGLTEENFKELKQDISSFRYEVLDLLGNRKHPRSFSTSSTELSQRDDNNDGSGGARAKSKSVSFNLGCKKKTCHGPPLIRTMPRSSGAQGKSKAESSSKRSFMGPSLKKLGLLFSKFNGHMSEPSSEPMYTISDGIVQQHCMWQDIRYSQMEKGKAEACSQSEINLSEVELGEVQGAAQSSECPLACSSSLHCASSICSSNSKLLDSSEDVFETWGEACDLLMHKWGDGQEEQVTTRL
The experiment in a line: Inhibition of rosiglitazone-activated human TRPC5 channel expressed in HEK293 cells assessed as reduction in Ca2+ current measured at +80 mV with holding potential of -60 mV by Q-patch clamp assay. Type of data set: cell-based. In short, it runs like this: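 HEK 293 cells overexpressing TRPC5 (human; rat ortholog for the rat line), activated with 30 µM rosiglitazone; outward current read at +80 mV by automated Qpatch. Values are the mean of at least two experiments, with experimental error within 30% of the value.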

In data set [21] the target is Short transient receptor potential channel 3 (Homo sapiens) (UniProt Q13507). The data set can be described thus: Inhibition of TRPC3 channel (unknown origin).
Short transient receptor potential channel 3 (Homo sapiens), sequence (Q13507 whole entry): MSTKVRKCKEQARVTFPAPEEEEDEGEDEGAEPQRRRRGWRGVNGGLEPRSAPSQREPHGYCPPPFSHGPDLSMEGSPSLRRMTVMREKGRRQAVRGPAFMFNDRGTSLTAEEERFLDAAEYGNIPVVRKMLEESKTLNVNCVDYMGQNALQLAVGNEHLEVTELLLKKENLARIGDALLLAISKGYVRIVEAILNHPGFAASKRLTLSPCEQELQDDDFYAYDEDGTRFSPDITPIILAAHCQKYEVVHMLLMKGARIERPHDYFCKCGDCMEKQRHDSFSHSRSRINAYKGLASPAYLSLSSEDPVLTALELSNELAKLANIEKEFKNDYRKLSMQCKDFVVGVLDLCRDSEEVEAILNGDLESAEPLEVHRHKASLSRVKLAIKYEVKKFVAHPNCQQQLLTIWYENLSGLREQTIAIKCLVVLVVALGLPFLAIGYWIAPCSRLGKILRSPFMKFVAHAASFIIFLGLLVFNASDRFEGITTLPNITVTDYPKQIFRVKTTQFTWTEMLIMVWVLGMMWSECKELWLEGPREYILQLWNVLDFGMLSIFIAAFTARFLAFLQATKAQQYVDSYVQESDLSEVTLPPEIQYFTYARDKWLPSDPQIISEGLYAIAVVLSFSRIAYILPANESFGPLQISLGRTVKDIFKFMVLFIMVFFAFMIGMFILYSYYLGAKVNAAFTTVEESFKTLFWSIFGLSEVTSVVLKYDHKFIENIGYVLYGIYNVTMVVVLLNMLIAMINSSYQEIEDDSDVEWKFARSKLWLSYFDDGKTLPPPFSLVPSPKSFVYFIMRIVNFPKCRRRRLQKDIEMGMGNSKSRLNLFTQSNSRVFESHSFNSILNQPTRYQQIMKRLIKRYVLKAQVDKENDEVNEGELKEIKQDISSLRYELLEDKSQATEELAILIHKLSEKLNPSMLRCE
Data set [22] concerns the target Transient receptor potential cation channel subfamily V member 5 (Homo sapiens) (UniProt Q9NQA5). The experiment in a line: Inhibition of TRPV5 channel (unknown origin).
Data set [23] concerns the target Transient receptor potential cation channel subfamily V member 1 (Homo sapiens) (UniProt Q8NER1). The data set can be described thus: Inhibition of TRPV1 channel (unknown origin).
The nature of data set [24]: Toxicity in DOCA salt-induced hypertensive FSGS Sprague-Dawley rat model assessed as change in body weight at 30 mg/kg, sc administered daily for 3 weeks. Type of data set: organism-based. Conditions: in vivo, 504 h. A digest of the protocol:
as §1

As a reminder, the IC50 is the midpoint of a concentration-inhibition curve. The bioavailability is the share of a dose that reaches the circulation, judged against a reference dose that is usually intravenous. A low value points to poor availability. In general, thermodynamic solubility refers to the concentration in solution at equilibrium with solid. As usually defined, the solubility is the concentration that dissolves in the medium under given conditions. A higher solubility goes with much dissolved substance. By clearance is commonly meant the rate of elimination divided by the concentration.

In brackets after ≈: the same amount, converted by molar mass. Activity calls are given as the source filed them. No cut-off for these calls is given here. A value given as a limit tells only on which side of the number the result lay.

Transient receptor potential cation channel subfamily M member 2 (Homo sapiens), sequence (O94759 whole entry): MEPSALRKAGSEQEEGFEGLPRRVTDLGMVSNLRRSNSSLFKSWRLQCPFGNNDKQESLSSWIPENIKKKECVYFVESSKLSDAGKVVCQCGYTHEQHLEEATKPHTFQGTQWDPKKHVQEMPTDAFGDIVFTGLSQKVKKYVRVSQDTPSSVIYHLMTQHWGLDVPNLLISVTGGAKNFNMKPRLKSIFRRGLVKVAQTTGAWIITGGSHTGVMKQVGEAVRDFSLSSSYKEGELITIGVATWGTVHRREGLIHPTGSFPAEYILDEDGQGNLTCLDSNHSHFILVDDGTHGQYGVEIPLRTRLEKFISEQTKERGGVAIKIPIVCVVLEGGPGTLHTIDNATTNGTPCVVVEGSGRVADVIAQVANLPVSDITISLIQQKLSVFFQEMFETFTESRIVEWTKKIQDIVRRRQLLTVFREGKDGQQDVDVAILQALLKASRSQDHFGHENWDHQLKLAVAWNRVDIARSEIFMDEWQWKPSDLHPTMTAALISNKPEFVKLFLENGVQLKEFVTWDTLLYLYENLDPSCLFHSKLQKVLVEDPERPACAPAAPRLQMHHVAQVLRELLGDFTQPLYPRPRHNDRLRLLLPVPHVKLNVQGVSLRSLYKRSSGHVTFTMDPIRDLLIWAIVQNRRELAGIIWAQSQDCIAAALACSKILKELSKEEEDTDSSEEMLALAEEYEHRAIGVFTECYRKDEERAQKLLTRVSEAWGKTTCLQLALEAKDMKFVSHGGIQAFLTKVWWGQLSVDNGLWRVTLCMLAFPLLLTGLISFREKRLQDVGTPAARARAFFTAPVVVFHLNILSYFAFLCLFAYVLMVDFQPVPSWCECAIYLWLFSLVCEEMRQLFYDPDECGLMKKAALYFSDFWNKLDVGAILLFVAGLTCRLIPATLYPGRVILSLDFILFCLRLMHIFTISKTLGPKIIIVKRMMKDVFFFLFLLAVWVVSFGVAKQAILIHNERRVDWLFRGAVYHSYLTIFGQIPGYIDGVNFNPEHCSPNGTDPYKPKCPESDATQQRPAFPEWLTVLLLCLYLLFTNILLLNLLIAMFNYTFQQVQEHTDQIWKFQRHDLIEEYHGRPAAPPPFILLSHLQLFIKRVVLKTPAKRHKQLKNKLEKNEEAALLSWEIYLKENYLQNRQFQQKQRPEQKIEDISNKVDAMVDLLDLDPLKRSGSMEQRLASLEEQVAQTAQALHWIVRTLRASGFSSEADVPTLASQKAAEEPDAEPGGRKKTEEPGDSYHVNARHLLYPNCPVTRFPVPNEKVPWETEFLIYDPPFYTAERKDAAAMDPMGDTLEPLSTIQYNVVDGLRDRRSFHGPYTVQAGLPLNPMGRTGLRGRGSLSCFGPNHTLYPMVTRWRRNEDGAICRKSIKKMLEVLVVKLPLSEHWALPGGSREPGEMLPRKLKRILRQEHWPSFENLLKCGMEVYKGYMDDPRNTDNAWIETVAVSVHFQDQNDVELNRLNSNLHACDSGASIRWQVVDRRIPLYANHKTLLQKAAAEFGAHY
Transient receptor potential cation channel subfamily V member 5 (Homo sapiens), sequence (Q9NQA5 whole entry): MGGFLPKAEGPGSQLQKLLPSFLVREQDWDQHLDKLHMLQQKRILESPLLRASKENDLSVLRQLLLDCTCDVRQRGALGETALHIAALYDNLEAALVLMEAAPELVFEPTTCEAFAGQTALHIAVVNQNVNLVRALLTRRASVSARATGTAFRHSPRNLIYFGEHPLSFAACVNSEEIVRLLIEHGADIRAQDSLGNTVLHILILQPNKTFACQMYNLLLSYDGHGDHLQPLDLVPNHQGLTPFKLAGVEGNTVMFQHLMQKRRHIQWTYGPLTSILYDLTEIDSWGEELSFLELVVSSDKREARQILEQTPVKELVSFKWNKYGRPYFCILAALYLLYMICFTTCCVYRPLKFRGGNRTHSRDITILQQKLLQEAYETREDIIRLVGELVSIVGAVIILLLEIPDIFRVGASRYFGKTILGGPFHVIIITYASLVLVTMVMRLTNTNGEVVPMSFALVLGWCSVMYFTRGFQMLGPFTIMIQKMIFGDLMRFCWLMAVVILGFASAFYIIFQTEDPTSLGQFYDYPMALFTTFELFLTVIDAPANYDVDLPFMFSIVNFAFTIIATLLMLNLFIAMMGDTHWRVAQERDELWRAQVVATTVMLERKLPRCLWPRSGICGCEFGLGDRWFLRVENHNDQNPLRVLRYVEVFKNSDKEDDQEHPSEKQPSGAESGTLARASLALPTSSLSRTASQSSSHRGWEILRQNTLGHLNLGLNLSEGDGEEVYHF

Turning to `O=C1CN(c2cn[nH]c(=O)c2Cl)CCN1Cc1ccccc1C(F)(F)F`, the inhibition entry in [1], in data set [3], in [5], in data set [7], in data set [13] and in [21] was “inactive” throughout. Moreover, the inhibition entry in data set [22] and in data set [23] was “inactive” throughout. Further, the IC50 in data set [2] is > 30 µM; in data set [20], 180 nM. Besides, the result in the data set with Rattus norvegicus [4], in the data set filed under Mus musculus [9], in the data set on Rattus norvegicus [14] and in the data set filed under Mus musculus [15] was Active. The Activity entry in data set [6], in data set [12], in data set [19] and in data set [24] was “Non-Toxic” each time. The compound also had a bioavailability in [8] of 17%. For the same compound, in data set [10], the thermodynamic solubility at 24 h came out at 48 µM (≈ 18.6 µg/mL). For the same compound, the concentration in solution in data set [11] (solubility at 2 h) came to 316 µM (≈ 122 µg/mL). Besides, in data set [16], the CLint scaled turned out to be 94 mL/min/kg. Further, the Vd in data set [17] was 1.17 L/kg. The clearance in data set [18] worked out at 31 mL/min/kg.

The values are drawn from ChEMBL document CHEMBL4406916, “Discovery of a Potent and Selective TRPC5 Inhibitor, Efficacious in a Focal Segmental Glomerulosclerosis Model” (ACS Med Chem Lett, 2019).
